Experimental data taken from ChEMBL document CHEMBL4033789, “Discovery of a New Four-Leaf Clover-Like Ligand as a Potent c-MYC Transcription Inhibitor Specifically Targeting the Promoter G-Quadruplex” (J Med Chem, 2018).
pIC50, pKd: −log10 of the molar value. Activity calls are given as the source filed them. The rule behind the calls is not given here.

Tests used:
[1] = Stabilization of BCL2 promoter G-quadruplex DNA (unknown origin) assessed as effect on melting temperature at 15 uM by circular dichroism spectroscopic assay; format: ADME
Method in brief: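 G-quadruplex at 3 µM, with or without 15 µM compound, in 10 mM Tris-HCl pH 7.2 containing 2 mM KCl; CD recorded every 5 °C from 25 to 95 °C at a heating rate of 1 °C/min.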

[2] = tested on: Mus musculus; assay: Toxicity in nude BALB/c mouse xenografted with human SiHa cells assessed as signs of distress at 5 to 20 mg/kg, ip administered every other day for 24 days; format: organism-based; settings: in vivo, 576 h
[3] = tested on: SiHa; assay: Antitumor activity against human SiHa cells xenografted in nude BALB/c mouse assessed as tumor growth inhibition at 20 mg,kg, ip administered every other day for 24 days; format: functional
Method in brief: (§1)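 BALB/c nude mice (5 weeks old) given 1×10^7 SiHa cells subcutaneously in right flank; at ~50 mm3 tumor volume, randomized (10 per group) and dosed intraperitoneally every other day for 24 days; controls got equal-volume saline. Caliper volume as 1/2 × length × width2; tumors weighed at end; inhibition rate = (1 − mean treated tumor weight/mean control tumor weight) × 100%.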

[4] = tested on: SiHa; assay: Cytotoxicity against human SiHa cells assessed as cell growth inhibition at 1.2 to 3 uM after 130 hrs by RTCA assay; format: functional, cell-based
Method in brief: (§2)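 Cells seeded at 2000 per well on impedance plates, settled 20 min at room temperature, profiled 24 h; medium then replaced with compound-containing medium and cells monitored to 130 h total. Cell index normalized to 1.0 at the time point just before compound addition.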

[5] = Cytotoxicity against mouse primary mesangial cells assessed as reduction in cell viability after 24 hrs by MTT assay; format: cell-based
Method in brief: (§3)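 Cells seeded at 5.0×10^3 per well, exposed to compound for 24 h; MTT (2.5 mg/mL) added for 4 h, formazan dissolved in DMSO, OD read at 570 nm. Triplicate; IC50 from curves of mean OD against concentration.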

[6] = species: Homo sapiens; assay: Stabilization of c-Myc promoter G-quadruplex DNA in human CA46 cells assessed as downregulation of exon 1 transcriptional level at 1.25 to 5 uM after 6 hrs by RT-PCR analysis; format: cell-based
Method in brief: (§4)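 RAJI and CA46 cells treated 6 h over a concentration range; total RNA reverse-transcribed (oligo dT18, M-MLV, 42 °C 1 h then 85 °C 5 min); exon 1 and exon 2 amplified by real-time PCR with exon-specific primers, products run on 1% agarose gel; three repeats.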

[7] = Stabilization of wild type c-Myc promoter G-quadruplex DNA (unknown origin) transfected in human SiHa cells co-expressing psiCHECK2 luciferase plasmid assessed as inhibition of gene transcription at 1.25 to 2.5 uM after 48 hrs by dual-luciferase reporter gene assay; format: cell-based
Method in brief: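 SiHa cells transfected with psiCHECK2 carrying wild-type or mutant c-MYC promoter driving Renilla luciferase, firefly luciferase on same plasmid; compound added 4 h post-transfection, incubated further at 37 °C; Renilla signal normalized to firefly; three repeats, mean ± SEM.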

[8] = tested on: Mus musculus; assay: Toxicity in nude BALB/c mouse xenografted with human SiHa cells assessed as viscera weight reduction at 5 to 20 mg/kg, ip administered every other day for 24 days; format: organism-based; settings: in vivo, 576 h
Method in brief: (§5)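 BALB/c nude mice, 5 weeks old, implanted subcutaneously in right flank with 1×10^7 SiHa cells; at ~50 mm3 tumor, 10 per group dosed ip every other day for 24 days, saline control; body weight measured daily, viscera weighed at sacrifice; mean ± SEM, Student's t test versus saline.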

[9] = tested on: BJ; assay: Cytotoxicity against human BJ cells assessed as cell growth inhibition at 1.2 to 3 uM after 130 hrs by RTCA assay; format: cell-based; method in brief: as §2
[10] = species: Homo sapiens; assay: Stabilization of c-Myc promoter G-quadruplex DNA in human Raji cells assessed as downregulation of exon 2 transcriptional level after 6 hrs by RT-PCR analysis; format: cell-based; method in brief: as §4
[11] = species: Homo sapiens; assay: Stabilization of c-Myc promoter G-quadruplex DNA in human CA46 cells assessed as effect on exon 2 transcriptional level at 1.25 to 5 uM after 6 hrs by RT-PCR analysis; format: cell-based; method in brief: as §4
[12] = species: Homo sapiens; assay: Stabilization of c-Myc promoter G-quadruplex DNA in human Raji cells assessed as downregulation of exon 1 transcriptional level after 6 hrs by RT-PCR analysis; format: cell-based; method in brief: as §4
[13] = Binding affinity to c-KIT1 promoter G-quadruplex DNA (unknown origin) after 1 min by fluorescence titration method; format: ADME
Method in brief: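 Oligonucleotide stock added stepwise to fixed-concentration compound in 10 mM Tris-HCl pH 7.2, 100 mM KCl; equilibrated ≥1 min after each addition, emission read with excitation at 350 nm. KD from fitting titration data to the Benesi–Hildebrand equation; 1:1 stoichiometry checked by Job plot.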

[14] = tested on: A-375; assay: Cytotoxicity against human A375 cells assessed as reduction in cell viability after 24 hrs by MTT assay; format: functional, cell-based; settings: A-375, 24 h; method in brief: as §3
[15] = Stabilization of hybrid telomeric htg22 G-quadruplex DNA (unknown origin) assessed as effect on melting temperature at 15 uM by circular dichroism spectroscopic assay; format: ADME
Method in brief: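 CD melting of 3 µM annealed G-quadruplex with or without 15 µM ligand in 10 mM Tris-HCl pH 7.2 with 2 mM KCl (50 mM KCl for htg22 and HRAS); read every 5 °C over 25–95 °C, heating 1 °C/min.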

[16] = tested on: SiHa; assay: Induction of cell cycle arrest in human SiHa cells assessed as accumulation at G0/G1 phase up to 5 uM after 12 hrs by propidium iodide-staining based FACS analysis (reference value: 61%); format: functional
Method in brief: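 SiHa cells treated 12 h, fixed in 70% ethanol at 4 °C overnight, stained with 50 µg/mL PI plus 75 KU/mL RNase A in PBS for 30 min in the dark at room temperature; flow cytometry, 1.6×10^4 events per sample, cell cycle distribution analyzed.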

[17] = tested on: Mus musculus; assay: Toxicity in nude BALB/c mouse xenografted with human SiHa cells assessed as body weight reduction at 5 to 20 mg/kg, ip administered every other day for 24 days; format: organism-based; settings: in vivo, 576 h; method in brief: as §5
[18] = tested on: SiHa; assay: Cytotoxicity against human SiHa cells assessed as reduction in cell viability after 24 hrs by MTT assay; format: functional, cell-based; method in brief: as §3
[19] = Binding affinity to 1 uM PDGFA promoter G-quadruplex DNA (unknown origin) at 1 uM after 1 min by fluorescence spectroscopic analysis; format: ADME
Method in brief: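 Fluorescence emission spectra of 1 µM compound mixed with 1 µM pre-annealed oligonucleotide (G-quadruplexes folded in 100 mM KCl by heating to 95 °C for 5 min, slow cooling), in Tris-HCl buffer.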

[20] = species: Homo sapiens; assay: Stabilization of c-Myc G-quadruplex DNA in human SiHa cells assessed as inhibition of c-Myc mRNA level at 1.25 to 5 uM after 6 hrs by RT-PCR method; format: cell-based
Method in brief: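 SiHa cells (2.0×10^5) dosed 6 h; total RNA reverse-transcribed with oligo dT18 primer and M-MLV (42 °C 1 h, 85 °C 5 min); PCR 95 °C 5 min then 30 cycles (95 °C 30 s, 58 °C 30 s, 72 °C 40 s); products checked on agarose gel.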

[21] = tested on: SiHa; assay: Antitumor activity against human SiHa cells xenografted in nude BALB/c mouse assessed as tumor growth inhibition at 5 mg,kg, ip administered every other day for 24 days; format: functional; method in brief: as §1

With `CCn1c2ccccc2c2cc(-c3nc(-c4ccc(N5CCN(C)CC5)cc4)c(-c4ccc(N5CCN(C)CC5)cc4)n3-c3ccc(OC)cc3)ccc21` the Activity [1] was “Not Active”, the Activity [2] was “Non-Toxic” and the TGI [3] was 69%. For the same compound, the “growth inhibition (GI)” value [4] was “Active”, the pIC50 [5] was 4.81 and the Activity [6] was “Active”. For the same compound, the inhibition [7] was “Active”, the Activity [8] was “Non-Toxic” and the “growth inhibition (GI)” value [9] was “Non-Toxic”. For the same compound, the Activity [10] was “Dose-dependent effect”, the Activity [11] was “inactive” and the Activity [12] was “Dose-dependent effect”. The pKd [13] was 6.10, the pIC50 [14] was 5.38 and the Activity [15] was “Not Active”. The Activity [16] was 70%, the Activity [17] was “Non-Toxic” and the pIC50 [18] was 5.48. The Activity [19] was “Not Active”, the inhibition [20] was “Active” and the TGI [21] was 57%.
